Measurements from ChEMBL document CHEMBL2321792, “Synthesis and antimalarial activity of 3,3-spiroanellated 5,6-disubstituted 1,2,4-trioxanes” (ACS Med Chem Lett, 2013).
Converted amounts (≈) assume the structure as drawn. The source made the active and inactive calls. The rule behind the calls is not given here.

What was measured:
[1] = tested on: Plasmodium yoelii nigeriensis; assay: Antimalarial activity against chloroquine, mefloquine and halofantrine-resistant Plasmodium yoelii nigeriensis infected in Swiss mouse assessed as protection against parasite-induced mortality at 96 mg/kg, po administered for 4 days measured on day 28; type: functional, organism-based; set-up: dose 96 mg/kg, route po po po po po po po po po po po
Method in brief: (§1)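 Peters 4-day test in Swiss mice infected with multidrug-resistant P. yoelii nigeriensis. Groups of 5 mice were dosed once daily for 4 days at the stated mg/kg, oral or i.m. Mice were followed to day 28. Protection is the percentage of treated mice surviving to day 28, read from the alive/total count per group.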

[2] = tested on: Plasmodium yoelii nigeriensis; assay: Antimalarial activity against chloroquine, mefloquine and halofantrine-resistant Plasmodium yoelii nigeriensis infected in Swiss mouse assessed as suppression of parasitemia at 96 mg/kg, po administered for 4 days measured on day 4; type: functional; details: 96 h
Method in brief: (§2)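 Swiss mice infected with multidrug-resistant P. yoelii nigeriensis were treated by the Peters procedure: 5 per group, dosed daily for 4 days, oral or i.m. Parasitaemia was read on day 4 against an untreated control group. Suppression = [(c − t)/c] × 100, where c is control and t is treated parasitaemia. 100% means parasites were below the detection limit.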

[3] = tested on: Plasmodium yoelii nigeriensis; assay: Antimalarial activity against chloroquine, mefloquine and halofantrine-resistant Plasmodium yoelii nigeriensis infected in Swiss mouse assessed as suppression of parasitemia at 96 mg/kg, im administered for 4 days measured on day 4; type: functional; details: 96 h, route intramuscular; method in brief: as §2
[4] = tested on: Plasmodium yoelii nigeriensis; assay: Antimalarial activity against chloroquine, mefloquine and halofantrine-resistant Plasmodium yoelii nigeriensis infected in Swiss mouse assessed as protection against parasite-induced mortality at 96 mg/kg, im administered for 4 days measured on day 28; type: functional, organism-based; set-up: dose 96 mg/kg; method in brief: as §1
[5] = tested on: Plasmodium yoelii nigeriensis; assay: Antimalarial activity against chloroquine, mefloquine and halofantrine-resistant Plasmodium yoelii nigeriensis infected in Swiss mouse assessed as protection against parasite-induced mortality at 48 mg/kg, po administered for 4 days measured on day 28; type: functional; method in brief: as §1
[6] = Intrinsic clearance in rat liver microsomes at […] by HPLC-PDA analysis; type: ADME, Microsome; details: read-out: CLH
[7] = Inhibition of CYP3A in rat liver microsome using testosterone as substrate by HPLC-PDA analysis; type: ADME, microsomes
[8] = tested on: Plasmodium yoelii nigeriensis; assay: Antimalarial activity against chloroquine, mefloquine and halofantrine-resistant Plasmodium yoelii nigeriensis infected in Swiss mouse assessed as suppression of parasitemia at 24 mg/kg, po administered for 4 days measured on day 4; type: functional; details: 96 h; method in brief: as §2
[9] = Distribution coefficient, log D of the compound at pH 7.4 by HPLC-PDA analysis; type: physicochemical; details: octanol/water
[10] = tested on: Plasmodium yoelii nigeriensis; assay: Antimalarial activity against chloroquine, mefloquine and halofantrine-resistant Plasmodium yoelii nigeriensis infected in Swiss mouse assessed as suppression of parasitemia at 48 mg/kg, po administered for 4 days measured on day 4; type: functional; details: 96 h; method in brief: as §2
Cytochrome P450 1A2 = target: T1, Cytochrome P450 1A2 (Rattus norvegicus, UniProt P04799); assay: Inhibition of CYP1A2 in rat liver microsome using phenacetin as substrate by HPLC-PDA analysis; type: ADME, microsomes
T1 sequence (P04799 whole entry): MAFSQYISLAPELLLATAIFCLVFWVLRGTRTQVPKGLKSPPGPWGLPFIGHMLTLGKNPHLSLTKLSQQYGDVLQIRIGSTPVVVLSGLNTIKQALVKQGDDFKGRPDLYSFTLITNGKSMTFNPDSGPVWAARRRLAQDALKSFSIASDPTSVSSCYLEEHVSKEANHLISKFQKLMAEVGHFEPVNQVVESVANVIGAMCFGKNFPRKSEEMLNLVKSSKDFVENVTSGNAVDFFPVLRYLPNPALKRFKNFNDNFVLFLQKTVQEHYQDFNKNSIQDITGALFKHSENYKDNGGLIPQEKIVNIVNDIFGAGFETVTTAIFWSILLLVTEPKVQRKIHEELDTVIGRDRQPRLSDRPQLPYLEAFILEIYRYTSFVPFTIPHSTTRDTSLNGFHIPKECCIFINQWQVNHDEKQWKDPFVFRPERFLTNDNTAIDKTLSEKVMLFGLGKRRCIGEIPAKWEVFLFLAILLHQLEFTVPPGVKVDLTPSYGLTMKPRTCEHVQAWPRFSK

Plasma = assay: Fraction unbound in rat plasma at 10 uM by ultra-filtration method; type: ADME, cell-free
[11] = Solubility of the compound in distilled water after 24 hrs by shake flask method; type: physicochemical
Cytochrome P450 2D4 = target: T2, Cytochrome P450 2D4 (Rattus norvegicus, UniProt Q64680); assay: Inhibition of CYP2D4 in rat liver microsome using dextromethorphan as substrate by HPLC-PDA analysis; type: ADME, microsomes
T2 sequence (Q64680 whole entry): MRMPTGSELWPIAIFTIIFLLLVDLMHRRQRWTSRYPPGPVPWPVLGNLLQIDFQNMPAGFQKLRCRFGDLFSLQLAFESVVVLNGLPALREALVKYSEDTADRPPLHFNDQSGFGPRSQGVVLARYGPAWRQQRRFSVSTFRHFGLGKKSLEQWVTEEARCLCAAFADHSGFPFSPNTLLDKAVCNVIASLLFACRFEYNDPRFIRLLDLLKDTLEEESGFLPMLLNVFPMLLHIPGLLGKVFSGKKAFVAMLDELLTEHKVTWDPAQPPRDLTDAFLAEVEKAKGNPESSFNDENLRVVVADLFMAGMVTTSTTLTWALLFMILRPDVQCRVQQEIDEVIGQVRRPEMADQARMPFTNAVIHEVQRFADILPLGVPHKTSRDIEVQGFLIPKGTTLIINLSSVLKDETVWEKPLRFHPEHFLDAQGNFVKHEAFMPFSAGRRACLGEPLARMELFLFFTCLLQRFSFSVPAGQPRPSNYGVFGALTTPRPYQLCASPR

[12] = tested on: Plasmodium yoelii nigeriensis; assay: Antimalarial activity against chloroquine, mefloquine and halofantrine-resistant Plasmodium yoelii nigeriensis infected in Swiss mouse assessed as protection against parasite-induced mortality at 24 mg/kg, po administered for 4 days measured on day 28; type: functional; method in brief: as §1
[13] = Half life in rat liver microsomes at […] by HPLC-PDA analysis; type: ADME, Microsome
Cytochrome P450 2C11 = target: T3, Cytochrome P450 2C11 (Rattus norvegicus, UniProt P08683); assay: Inhibition of CYP2C11 in rat liver microsome using diclofenac as substrate by HPLC-PDA analysis; type: ADME, microsomes
T3 sequence (P08683 whole entry): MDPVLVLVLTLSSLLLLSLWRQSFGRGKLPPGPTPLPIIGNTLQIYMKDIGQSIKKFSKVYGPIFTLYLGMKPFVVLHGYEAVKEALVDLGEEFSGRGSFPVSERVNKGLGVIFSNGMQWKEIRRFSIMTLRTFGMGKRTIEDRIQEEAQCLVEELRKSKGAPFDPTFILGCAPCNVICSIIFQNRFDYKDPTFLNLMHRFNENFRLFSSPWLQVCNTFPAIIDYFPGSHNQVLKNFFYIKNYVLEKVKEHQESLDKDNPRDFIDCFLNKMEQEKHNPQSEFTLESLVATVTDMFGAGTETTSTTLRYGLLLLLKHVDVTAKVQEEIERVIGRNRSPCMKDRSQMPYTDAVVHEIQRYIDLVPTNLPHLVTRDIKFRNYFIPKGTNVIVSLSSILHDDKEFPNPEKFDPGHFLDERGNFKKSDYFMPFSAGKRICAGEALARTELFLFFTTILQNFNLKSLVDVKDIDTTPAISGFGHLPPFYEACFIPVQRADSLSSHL

[14] = Metabolic stability in rat liver microsomes at […] after 30 mins by HPLC-PDA analysis; type: ADME, Microsome; details: read-out: Stability
[15] = Effective permeability coefficient of the compound in Sprague-Dawley rat intestine at 10 uM by In-situ single pass intestinal perfusion technique; type: ADME, tissue-based; details: other: in situ single pass intestinal perfusion, read-out: Peff
[16] = tested on: Plasmodium yoelii nigeriensis; assay: Antimalarial activity against chloroquine, mefloquine and halofantrine-resistant Plasmodium yoelii nigeriensis infected in Swiss mouse assessed as suppression of parasitemia at 12 mg/kg, po administered for 4 days measured on day 4; type: functional; details: 96 h; method in brief: as §2
[17] = tested on: Plasmodium yoelii nigeriensis; assay: Antimalarial activity against chloroquine, mefloquine and halofantrine-resistant Plasmodium yoelii nigeriensis infected in Swiss mouse assessed as protection against parasite-induced mortality at 12 mg/kg, po administered for 4 days measured on day 28; type: functional, organism-based; set-up: dose 12 mg/kg; method in brief: as §1

Row | Structure (SMILES) | Activity [1] | inhibition in vivo at 96 mg/kg [2] [%] | inhibition in vivo at 96 mg/kg [3] [%] | Activity [4] | also measured
1 | C=C(c1ccc(F)cc1)[C@H]1OOC2(CCCC2)O[C@@H]1c1ccc(F)cc1 (relative stereo) | inactive | 22.5 |  |  | 
2 | C=C(c1ccccc1)[C@H]1OOC2(CCCC2)O[C@@H]1c1ccccc1 (relative stereo) | inactive | 23.8 | 46.9 | inactive | 
3 | CCO[C@H]1O[C@@H]2O[C@@]3(C)CC[C@H]4[C@H](C)CC[C@@H]([C@H]1C)[C@@]24OO3 [ARTEMOTIL] |  |  |  |  | Activity [5]: 100%; microsomal CLint [6]: 36.6 µL/min/mg; IC50 [7]: > 100 µM; inhibition in vivo at 24 mg/kg [8]: 100%; logD [9]: 3.6; inhibition in vivo at 48 mg/kg [10]: 100%; IC50 (Cytochrome P450 1A2): > 100 µM; Fu (Plasma): 1%; solubility ([11]; buffer, 24 h): Insoluble; IC50 (Cytochrome P450 2D4): > 100 µM; Activity [12]: 20%; half-life [13]: 47.4 min; IC50 (Cytochrome P450 2C11): > 100 µM; remaining at 0.5 h [14]: 50%
4 | C=C(c1ccc(F)cc1)[C@H]1OOC2(O[C@@H]1c1ccc(F)cc1)C1CC3CC(C1)CC2C3 (relative stereo) | inactive | 16.7 |  |  | 
5 | C=C(c1ccc(Br)cc1)[C@H]1OOC2(CCCCC2)O[C@@H]1c1ccc(Br)cc1 (relative stereo) |  | 100 |  |  | 
6 | C=C(c1ccccc1)[C@H]1OOC2(O[C@@H]1c1ccccc1)C1CC3CC(C1)CC2C3 (relative stereo) | inactive | 32.4 | 44.8 | inactive | 
7 | C=C(c1ccc(Cl)cc1)[C@H]1OOC2(O[C@@H]1c1ccc(Cl)cc1)C1CC3CC(C1)CC2C3 (relative stereo) |  | 77.2 |  |  | 
8 | C=C(c1ccc(Cl)cc1)[C@H]1OOC2(CCCC2)O[C@@H]1c1ccc(Cl)cc1 (relative stereo) | inactive | 63.6 |  |  | 
9 | C=C(c1ccc(Br)cc1)[C@H]1OOC2(O[C@@H]1c1ccc(Br)cc1)C1CC3CC(C1)CC2C3 (relative stereo) | inactive | 18.1 |  |  | 
10 | C=C(c1ccc(Cl)cc1)[C@H]1OOC2(CCCCC2)O[C@@H]1c1ccc(Cl)cc1 (relative stereo) |  | 100 | 3.45 | inactive | Activity [5]: Active; microsomal CLint [6]: 60.3 µL/min/mg; inhibition in vivo at 24 mg/kg [8]: 100%; logD [9]: 4.23; Papp at 10 µM [15]: 113 ×10⁻⁶ cm/s; inhibition in vivo at 12 mg/kg [16]: 100%; Fu (Plasma): 0.8%; solubility thermodynamic at 24 h ([11]; distilled water): 13 µM (≈ 5.27 µg/mL); Activity [12]: 100%; half-life [13]: 23 min; Activity [17]: inactive
11 | C=C(c1ccccc1)[C@H]1OOC2(CCCCC2)O[C@@H]1c1ccccc1 (relative stereo) | inactive | 34.5 | 22.3 | inactive | 
12 | C=C(c1ccc(F)cc1)[C@H]1OOC2(CCCCC2)O[C@@H]1c1ccc(F)cc1 (relative stereo) | inactive | 42.5 |  |  | 
13 | C=C(c1ccc(C)cc1)[C@H]1OOC2(CCCCC2)O[C@@H]1c1ccc(C)cc1 (relative stereo) |  |  | 16.6 | inactive | Activity [5]: inactive; inhibition in vivo at 24 mg/kg [8]: 49.6%; inhibition in vivo at 48 mg/kg [10]: 89.4%; Activity [12]: inactive
14 | C=C(c1ccc(C)cc1)[C@H]1OOC2(O[C@@H]1c1ccc(C)cc1)C1CC3CC(C1)CC2C3 (relative stereo) | inactive | 36.7 | 5.76 | inactive | 
15 | C=C(c1ccc(C)cc1)[C@H]1OOC2(CCCC2)O[C@@H]1c1ccc(C)cc1 (relative stereo) | inactive | 100 |  |  | 
16 | C=C(c1ccc(Br)cc1)[C@H]1OOC2(CCCC2)O[C@@H]1c1ccc(Br)cc1 (relative stereo) |  |  |  |  | Activity [5]: 20%; inhibition in vivo at 24 mg/kg [8]: 98.6%; inhibition in vivo at 48 mg/kg [10]: 100%; Activity [12]: inactive
17 | C=C(c1ccc(OC)cc1)[C@H]1OOC2(O[C@@H]1c1ccc(OC)cc1)C1CC3CC(C1)CC2C3 (relative stereo) | inactive | 24.6 |  |  | 
